APJ antagonist = antagonists of human apelin receptor APJ, primary screen, CHO-K1 cells, beta-arrestin complementation, luminescence. 330,000 tested, 0.32% active. inhibition, % at 20 µM. AID 2521, 2010. P35414;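 active = inhibition above about 40% at 20 µM, limit read from the data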;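 note: cells challenged with 10 nM apelin-13 agonist together with compound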
EBI2 antag = EBI2 receptor antagonists, beta-arrestin recruitment, primary screen, cell-based, luminescence, 7a,25-OHC stimulation, uHTS; G-protein coupled receptor 183 (Homo sapiens), P32249; 7a,25-OHC stimulated; inhibition, % at 5 µM; 360,000 tested, 0.81% active; AID 651636, 2012; in the data active = inhibition above about 38%;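 note: enzyme fragment complementation signal reports receptor beta-arrestin coupling in cells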
CXCR6 block = CXCR6 receptor inhibitors, primary screen, cell-based, beta-arrestin, luminescence, CHO-K1 PathHunter, 1536-well; inhibition, % at 20 µM; 360,000 tested, 0.36% active; AID 602244, 2012; in the data active = inhibition above about 34%, passing the limit was not always enough;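 note: antagonist mode with CXCL16 agonist at 10 nM final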
Target sequence (O00574 whole entry, looked up): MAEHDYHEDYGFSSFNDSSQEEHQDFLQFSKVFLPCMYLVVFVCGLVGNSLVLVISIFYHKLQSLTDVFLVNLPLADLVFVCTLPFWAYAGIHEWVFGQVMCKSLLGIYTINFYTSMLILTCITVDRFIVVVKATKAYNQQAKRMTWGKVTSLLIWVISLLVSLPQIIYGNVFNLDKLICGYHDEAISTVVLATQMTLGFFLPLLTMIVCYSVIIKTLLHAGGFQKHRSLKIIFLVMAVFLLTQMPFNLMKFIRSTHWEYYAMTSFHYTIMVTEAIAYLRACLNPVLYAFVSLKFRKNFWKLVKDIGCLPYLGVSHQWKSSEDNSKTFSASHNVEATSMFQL
CCR6 antagonist = CCR6 receptor antagonists, primary screen, cell-based, CHO-K1, luminescence, beta-arrestin, uHTS; AID 493098, 2011; 340,000 tested, 0.49% active; CHO-K1 CCR6 PathHunter beta-arrestin, CCL20-stimulated; C-C chemokine receptor type 6 (Homo sapiens), P51684; inhibition, % at 20 µM;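 active = compounds whose inhibition of the agonist-driven luminescence signal at 20 µM reaches about 50%, limit read from the data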;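 note: cells stimulated with CCL20 at 14 nM final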
APJ agonist = agonists of human apelin receptor APJ, primary screen, CHO-K1 cells, PathHunter beta-arrestin, luminescence. P35414. 0% DMSO wells, 100% apelin. activation, % at 20 µM. 330,000 tested, 0.11% active;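 active = activation more than six SD over the plate average, tested at 20 µM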
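Test system: CHO-K1 APJ beta-arrestin complementation cell line | Compound: Single test compound dose, 20 µM final, 1% DMSO | Incubation: Compound 90 min 25 °C, reagent 1 h | Measured by: beta-gal luminescence | Read-out basis: APJ–arrestin association signal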
EBI2 antag conf = EBI2 antagonist hit retest, beta-arrestin, confirmation, cell-based, single concentration, luminescence, 7a,25-OHC stimulation; shares compounds with EBI2 antag; inhibition, % at 5 µM; 2,400 tested, 29% active; 7a,25-OHC antagonism;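 active = inhibition of at least 50%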
EBI2 agonist = EBI2 agonist activity of antagonist hits, confirmation, counter-screen for EBI2 antagonist project, cell-based, single concentration, agonist mode, luminescence | 2,400 tested, under 10 active | EBI2-expressing cells, 60 min; 0% vehicle, 100% 7α,25-dihydroxycholesterol control | shares compounds with EBI2 antag | activation, % at 5 µM;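 active = activation of at least 50%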
bGal cs = E. coli beta-galactosidase enzyme inhibition, confirmation, counter-screen for EBI2 antagonist project, biochemical, luminescence, single concentration. shares compounds with EBI2 antag. purified beta-galactosidase, luminescent Galacton Star, 15 min. inhibition, % at 5 µM. 2,400 tested, 1% active;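 active = replicate-average signal at least 3 plate SD below neutral wells, shown as high inhibition, flagging enzyme-inhibiting false positives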;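 note: higher means stronger loss of beta-gal luminescence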
Numbers stand for hits; - = inactive; . = no result given. An excerpt weighted towards active compounds, which were near 1.5% of everything screened.

SMILES	APJ antagonist	EBI2 antag	CXCR6 block	CCR6 antagonist	APJ agonist	EBI2 antag conf	EBI2 agonist	bGal cs
N#Cc1ccc(C(=O)Nc2ccc3ccccc3c2)cc1	-	59.6	-	-	-	51.2	-	-
COc1ccc(OCC(=O)Nc2ccc(N3CCOCC3)cc2)cc1	-	84	-	-	-	79	-	-
CCNC(=S)N1CCN(c2ccc([N+](=O)[O-])cc2)CC1	-	-	-	-	-	.	.	.
Cc1[nH]c2ccccc2c1CC#N	-	-	-	-	-	.	.	.
COc1ccc(S(=O)(=O)N2CCN(C(=O)c3cc(-c4ccc(Br)cc4)n[nH]3)CC2)cc1OC	-	72	-	-	-	-	-	-
COc1ccc(C(=O)Nc2nc(-c3ccc([N+](=O)[O-])cc3)c(-c3ccccc3)s2)cc1	-	-	-	-	-	.	.	.
NC(=O)c1nc[nH]c1C(=O)Nc1cccc(C(F)(F)F)c1	-	-	-	-	-	.	.	.
Cc1c(Br)cccc1NC(=O)C1(C)CCN1C(C)C (stereo unspecified)	.	-	-	.	.	.	.	.
COc1cccc(Nc2nc(-c3sc(C)nc3C)cs2)c1	-	47.9	-	-	-	58.8	-	-
CCC(C)(C)C1CCC2(CC1)NC(=O)N(CC(=O)Nc1nc(-c3ccc(C)cc3)cs1)C2=O (stereo unspecified)	-	42.9	-	-	-	-	-	-
O=C1/C(=C\c2cccc(O)c2)SC(=S)N1Cc1ccccc1	-	-	-	-	-	.	.	.
O=C(Nc1ccc(Cl)cc1F)c1ccc2c(c1)C(=O)N(Cc1ccncc1)C2=O	-	50.6	-	-	-	-	-	-
O=C(CSc1nc2cc([N+](=O)[O-])ccc2n1-c1ccccc1)NCc1ccc2c(c1)OCO2	-	55	-	-	-	-	-	-
CCc1ccc(/C=N/NC(=S)NCCc2ccccc2)cc1	-	57	-	-	-	-	-	-
COc1cc(SC)ccc1C(=O)N1CCN(S(=O)(=O)/C=C/c2ccccc2)CC1	-	65	-	-	-	-	-	-
O=C(NCCc1c[nH]c2ccccc12)C1CCCN(S(=O)(=O)c2ccccc2)C1 (stereo unspecified)	-	46	-	-	-	-	-	-
COc1ccc(S(=O)(=O)N2CCC(C(=O)NCc3ccc(C)cc3)CC2)cc1	-	66	-	-	-	55	-	-
CCOC(=O)[C@]12CCCC=C1N(CCC1=CCCCC1)C(=O)[C@H](CC(=O)NCCCN1CCCC1=O)C2	.	-	.	.	.	.	.	.
COc1ccc(-n2cc(-c3ccc(Cl)cc3)[nH]c2=S)cc1	-	91	-	-	-	72	-	-
NC(=O)C1(N2CCCCC2)CCN(C(=O)NC2CCCCC2)CC1	-	-	-	-	-	.	.	.
CC1(C)N=C(/C=N/O)CN1O	-	-	-	-	-	.	.	.
CC(C)(C)NS(=O)(=O)c1ccc2[nH]c3c(c2c1)CCCCC3	-	63	-	-	-	67	-	-
CC(=O)c1ccc(Nc2ccc(-c3ccccc3F)nn2)cc1	-	42	-	-	-	-	-	-
O=C1N[C@@H](Cc2ccccc2)COC(=O)[C@H](Cc2ccc(F)cc2)CC/C=C/C[C@@H]1CC(=O)N(CCO)Cc1ccccc1	-	-	-	-	-	.	.	.
CCCn1c2ccccc2c2nnc(SCC(=O)Nc3cc(C)on3)nc21	-	-	-	-	-	.	.	.
CC(C)(C)c1ccc(/C=N/NC(=S)NCc2ccccc2)cc1	-	-	-	-	-	.	.	.

Screening results from PubChem BioAssay.
